Data published in publication PMC10193561 (ACS Omega, 2023).
Values after ≈ are worked out from the molar mass of the structure shown.

Columns and labels:
A549 cells = assay: Cell proliferation activity assay; type: cell-based; conditions: Homo sapiens, A549, read-out: IC50 on A549 cells
Summary of the method: (§1)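 Cells were kept in DMEM with 10% FBS and 1% penicillin–streptomycin at 37 °C and 5% CO2, and passaged with 0.25% trypsin-EDTA at 80–90% confluency. They were seeded at 5 × 10^3 cells/well, grown 24 h, then given test compound at 5, 10, 20, 40, 60, 80 or 100 μM final, with 1% DMSO as control. Read-out was MTT absorbance at 490 nm, as viability versus control. IC50 was fitted from viability data; 3–5 replicates per sample; mean ± SD of three independent experiments.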

[1] = Solubility measurement in distilled water; type: physicochemical; conditions: 37 °C, thermodynamic from solid
Summary of the method: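 Excess solid test compound in distilled water was shaken 24 h at 37 °C (100 rpm), then centrifuged at 10,000 rpm for 10 min. Supernatant absorbance was read at 217 nm and solubility calculated from a standard curve.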

HeLa cells [2] = assay: Cell proliferation activity assay; type: cell-based; conditions: Homo sapiens, read-out: IC50 on HeLa cells
Summary of the method: as §1

HeLa cells [3] = assay: Annexin V/PI apoptosis assay by flow cytometry; type: cell-based; conditions: 20 μM, 24 h, control group 6.2%
MCF-7 cells = assay: Cell proliferation activity assay; type: cell-based; conditions: Homo sapiens, MCF7, read-out: IC50 on MCF-7 cells
Summary of the method: as §1

## CC(C)=CCC[C@](C)(O)[C@H]1CC[C@]2(C)[C@@H]1[C@H](O)C[C@@H]1[C@@]3(C)CC[C@H](O[C@@H]4O[C@H](CO)[C@@H](O)[C@H](O)[C@H]4O)C(C)(C)[C@@H]3CC[C@]12C [Rh2, Ginsenoside Rh2]
A549 cells
  IC50: 85.3 µM
[1]
  solubility at 24 h: 74 µg/mL (≈ 119 µM)
HeLa cells [2]
  IC50: 68 µM
HeLa cells [3]
  percentage of early and late apoptosis: 5.3%
MCF-7 cells
  IC50: 73.6 µM
